According to ChEMBL document CHEMBL1122142, “Synthesis and antiinflammatory activity of hexahydrothiopyrano[4,3-c]pyrazoles and related analogues” (J Med Chem, 1982):

Key:
Mus musculus [1] = assay: Mouse active Arthus (MAA) reaction activity was determined for an ip dose of 150 mg/kg in mouse; 31-40%; format: functional; details: route intraperitoneal
Cavia porcellus [2] = assay: The compound was evaluated for the delayed hypersensitivity skin reaction (DHSR) activity after subcutaneous administration; 8/19
Mus musculus [3] = assay: The compound was evaluated for the mouse active Arthus (MAA) reaction activity for an ip dose of 150 mg/kg in mouse; format: functional; details: route intraperitoneal
Outline: (§1)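 CD-1 mice were sensitized ip with a 1:1 Freund's complete adjuvant emulsion containing BSA in saline, 5 weeks before challenge. Compound was suspended in 1% Na CMC in pyrogen-free saline and given as one ip or oral dose 1 h before skin challenge with BSA. Screening doses were 150 mg/kg ip and 300 mg/kg po, with some at 75 or 50 mg/kg ip. Lesions were excised 3.5 h after challenge and weighed against controls.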

Cavia porcellus [4] = assay: The compound was evaluated for the delayed hypersensitivity skin reaction (DHSR) activity after subcutaneous administration; 0/0
Cavia porcellus [5] = assay: Tested in delayed hypersensitivity skin reaction (DHSR) after subcutaneous administration, activity reported as percent inhibition of erythema/induration of lesion; 8/11; format: functional
Outline: (§2)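 Male Hartley guinea pigs were sensitized with Mycobacterium tuberculosis in Freund's incomplete adjuvant, injected into each hind footpad and subcutaneously at the neck. After 3 weeks, 1.2 μg PPD was given intradermally. Compound in sesame oil was given sc, 3 animals per group, 30 min before and 5 h after PPD; screening dose 50 mg/kg.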

Mus musculus [6] = assay: Inhibition of Mouse Active Arthus reaction following 150 mg/Kg i.p.; 41-60% inhibition.; format: functional; details: for inhibition in vivo at 150 mg/kg: Mus musculus, ip
Mus musculus [7] = assay: Inhibition of Mouse active Arthus (MAA) reaction activity was determined for an ip dose of 150 mg/kg in mouse; 21-30%; format: functional; details: route intraperitoneal
Mus musculus [8] = assay: Inhibition of Mouse active Arthus (MAA) reaction activity was determined for peroral dose of 150 mg/kg in mouse; 21-30%; format: functional; details: route oral
Cavia porcellus [9] = assay: The compound was evaluated for the delayed hypersensitivity skin reaction (DHSR) activity after subcutaneous administration; 14/36
Cavia porcellus [10] = assay: Tested in delayed hypersensitivity skin reaction (DHSR) after subcutaneous administration, activity reported as percent inhibition of erythema/induration of lesion; 14/34; format: functional
Mus musculus [11] = assay: The compound was evaluated for the mouse active Arthus (MAA) reaction activity expressed as inhibitory dose after ip administration; format: functional; details: read-out: ID50 (the source's name); outline: as §1
Cavia porcellus [12] = assay: Tested in delayed hypersensitivity skin reaction (DHSR) after subcutaneous administration, activity reported as percent inhibition of erythema/induration of lesion; 21/6; format: functional
Cavia porcellus [13] = assay: Tested in delayed hypersensitivity skin reaction (DHSR) after subcutaneous administration, activity reported as percent inhibition of erythema/induration of lesion; 11/66; format: functional
Cavia porcellus [14] = assay: Tested in delayed hypersensitivity skin reaction (DHSR) after subcutaneous administration, activity reported as percent inhibition of erythema/induration of lesion; 9/24; format: functional; outline: as §2
[15] = Acute toxicity as LD50 value was determined in mice administered orally; format: organism-based; details: mouse, in vivo, po
Rattus norvegicus [16] = assay: Adjuvant-induced arthritis was determined for a dose of 75 mg/kg oral administration; 1/0; format: functional
Outline: (§3)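 Male Lewis rats; day 0, 0.50 mg desiccated Mycobacterium butyricum in 0.10 mL light mineral oil into left plantar paw. Compound dissolved or suspended in 1% CMC, dosed daily for 21 days starting the day before adjuvant. On day 21, injected and noninjected hind paws weighed. Values are percent inhibition, local (injected paw)/systemic (noninjected paw).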

Rattus norvegicus [17] = assay: Carrageenan-induced edema was determined after intraperitoneal administration; format: functional; details: ip, read-out: ID50 (the source's name)
Outline: (§4)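 Adult male Sprague-Dawley (CD) rats, 160–200 g. Single dose in 1% CMC given 2 h before footpad injection of 0.05 mL 1% carrageenin in pyrogen-free saline. Paws removed and weighed at 3 h, with the contralateral paw as control. ID50 is the dose giving 50% edema inhibition.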

[18] = Acute toxicity as LD50 value was determined in mice administered intraperitoneally; format: organism-based; details: mouse, in vivo, ip
Rattus norvegicus [19] = assay: Adjuvant-induced arthritis was determined for a dose of 150 mg/kg administered orally; 17/0; format: functional; details: po; outline: as §3
Cavia porcellus [20] = assay: Tested in delayed hypersensitivity skin reaction (DHSR) after subcutaneous administration, activity reported as percent inhibition of erythema/induration of lesion; 13/52; format: functional
Rattus norvegicus [21] = assay: Carrageenan-induced edema was determined after oral administration; format: functional; details: read-out: ID50 (the source's name); outline: as §4
Mus musculus [22] = assay: The compound was evaluated for the mouse active Arthus (MAA) reaction activity expressed as inhibitory dose after oral administration; format: functional; details: read-out: ID50 (the source's name); outline: as §1
Rattus norvegicus [23] = assay: Adjuvant-induced arthritis was determined for a dose of 150 mg/kg administered intraperitoneally; 16/72; format: functional; details: ip, route intraperitoneal; outline: as §3
[24] = Therapeutic ratio was determined for intraperitoneal administration; format: ADME; details: ip; read-out: TR
Rattus norvegicus [25] = assay: Adjuvant-induced arthritis was determined for a dose of 75 mg/kg intraperitoneal administration; 28/78; format: functional; details: ip; outline: as §3
Cavia porcellus [26] = assay: Tested in delayed hypersensitivity skin reaction (DHSR) after subcutaneous administration, activity reported as percent inhibition of erythema/induration of lesion; 4/12; format: functional; outline: as §2
Cavia porcellus [27] = assay: Tested in delayed hypersensitivity skin reaction (DHSR) after subcutaneous administration, activity reported as percent inhibition of erythema/induration of lesion; 6/12; format: functional; outline: as §2
Cavia porcellus [28] = assay: Tested in delayed hypersensitivity skin reaction (DHSR) after subcutaneous administration, activity reported as percent inhibition of erythema/induration of lesion; 9/32; format: functional; outline: as §2
Mus musculus [29] = assay: The compound was evaluated for the mouse active Arthus (MAA) reaction activity for an ip screening dose of 50 mg/kg; format: functional; details: route intraperitoneal; outline: as §1

## CCCN1N=C2/C(=C/c3ccccc3C)CSCC2C1c1ccccc1C (stereo not drawn)
Mus musculus [1]
  inhibition in vivo at 150 mg/kg: 31%
Cavia porcellus [2]
  Activity: 8

## CN1CCN(CCCN2N=C3/C(=C/c4ccc([S+](C)[O-])cc4)COCC3C2c2ccc([S+](C)[O-])cc2)CC1.O=C(O)/C=C\C(=O)O (stereo not drawn)
Mus musculus [3]
  inhibition in vivo at 150 mg/kg: < 20%
Cavia porcellus [4]
  Activity: 0

## CCCN1N=C2/C(=C/c3cccc(C(F)(F)F)c3)CS(=O)(=O)CC2C1c1cccc(C(F)(F)F)c1 (stereo not drawn)
Cavia porcellus [5]
  Activity: 8
Mus musculus [6]
  inhibition in vivo at 150 mg/kg: 41%

## CCCN1N=C2/C(=C/c3ccc(Cl)cc3)CSCC2C1c1ccc(Cl)cc1 (stereo not drawn)
Mus musculus [7]
  inhibition in vivo at 150 mg/kg: 21%
Mus musculus [8]
  inhibition in vivo at 150 mg/kg: 21%
Cavia porcellus [9]
  Activity: 14

## COc1ccc(/C=C2\CSCC3C2=NN(CCCN2CCN(C)CC2)C3c2ccc(OC)cc2)cc1.O=C(O)/C=C\C(=O)O (stereo not drawn)
Cavia porcellus [10]
  Activity: 14
Mus musculus [3]
  inhibition in vivo at 150 mg/kg: > 60%
Mus musculus [11]
  ED50: 60 mg/kg

## CN1CCN(CCCN2N=C3/C(=C/c4ccccc4)CSCC3C2c2ccccc2)CC1.O=C(O)/C=C\C(=O)O (stereo not drawn)
Cavia porcellus [12]
  Inhibition: 21%
Mus musculus [6]
  Inhibition: 41%

## CN1CCN(CCCN2N=C3/C(=C/c4ccccc4)CSCC3C2c2ccccc2)CC1 (stereo not drawn)
Cavia porcellus [13]
  Activity: 11
Mus musculus [6]
  inhibition in vivo at 150 mg/kg: 41%
Mus musculus [8]
  inhibition in vivo at 150 mg/kg: 21%

## CC(=O)N1N=C2/C(=C/c3cccnc3)CSCC2C1c1cccnc1 (stereo not drawn)
Cavia porcellus [14]
  Activity: 9
Mus musculus [3]
  inhibition in vivo at 150 mg/kg: < 20%

## CCCN1N=C2/C(=C/c3ccc(C)cc3)CS(=O)(=O)CC2C1c1ccc(C)cc1 (stereo not drawn)
[15]
  LD50: > 4000 mg/kg
Rattus norvegicus [16]
  inhibition in vivo at 75 mg/kg: 1%
Rattus norvegicus [17]
  ED50: 84 mg/kg
[18]
  LD50: 3400 mg/kg
Rattus norvegicus [19]
  inhibition in vivo at 150 mg/kg: 17%
Cavia porcellus [20]
  Activity: 13
Mus musculus [11]
  ED50: 140 mg/kg
Rattus norvegicus [21]
  ED50: 250 mg/kg
Mus musculus [22]
  ED50: > 600 mg/kg
Rattus norvegicus [23]
  inhibition in vivo at 150 mg/kg: 16%
Mus musculus [6]
  inhibition in vivo at 150 mg/kg: 41%
[24]
  selectivity ratio: 24
Rattus norvegicus [25]
  inhibition in vivo at 75 mg/kg: 28%

## CCCN1N=C2/C(=C/c3ccc(OC)cc3)C[S+]([O-])CC2C1c1ccc(OC)cc1 (single isomer, unassigned; isomer A)
Cavia porcellus [26]
  Activity: 4
Mus musculus [6]
  inhibition in vivo at 150 mg/kg: 41%

## CCCCN1N=C2/C(=C/c3cccnc3)CSCC2C1c1cccnc1 (stereo not drawn)
Mus musculus [3]
  inhibition in vivo at 150 mg/kg: < 20%
Cavia porcellus [27]
  Activity: 6

## CN1CCN(CCCN2N=C3/C(=C/c4ccccc4)COCC3C2c2ccccc2)CC1.O=C(O)/C=C\C(=O)O (stereo not drawn)
Cavia porcellus [28]
  Activity: 9
Mus musculus [29]
  inhibition in vivo at 50 mg/kg: > 60%
